Reference: ChEMBL document CHEMBL1150966, “New iridoids from the medicinal plant Barleria prionitis with potent activity against respiratory syncytial virus” (J Nat Prod, 1998)
≈ marks a conversion by molar mass, not a printed value. Calls of active or inactive are those of the source. The calls are words filed in the database; no cut-off is given here.

Tests used:
[1] = Cytotoxicity against human Hep2 cells; type: cell-based, HEp-2; conditions: for IC50: Homo sapiens, HEp-2
Outline: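 Cytotoxicity to Hep-2 cells was measured under the same conditions as the viral CPE assay. It is reported in µg/mL as the 50% inhibitory concentration (IC50).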

[2] = Selectivity index, ratio of IC50 for human Hep2 cells to EC50 for respiratory syncytial virus A2; type: toxicity, cell-based, HEp-2; conditions: for selectivity ratio: Hep2 cells, read-out: Ratio IC50/EC50
Outline: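 The selectivity index is IC50/EC50. The IC50 is for Hep-2 cytotoxicity and the EC50 is for RSV A2 CPE inhibition, both in µg/mL from the same CPE assay conditions.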

[3] = test system: Respiratory syncytial virus; experiment: Antiviral activity against respiratory syncytial virus A2 in human Hep2 cells assessed as inhibition of virus-induced cytopathic effect; type: functional, organism-based; conditions: HEp-2
Outline: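 Cell-based viral cytopathic effect (CPE) assay with RSV strain A2 in Hep-2 cells. Antiviral activity is expressed in µg/mL as the 50% effective concentration (EC50).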

EC50 [3]	Structure (SMILES)	IC50 [1]	selectivity ratio [2]	Activity ([1]; human, hep-2)	Activity ([2]; hep-2)	Activity [3]
–	C[C@@H]1O[C@@H](O[C@@H]2[C@@H](O)[C@H](OCCc3ccc(O)c(O)c3)O[C@H](CO)[C@H]2OC(=O)/C=C/c2ccc(O)c(O)c2)[C@H](O)[C@H](O)[C@H]1O [ACETOSIDE]	76.9 mg/L (≈ 123 µM)	85.4	–	–	–
–	COC(=O)C1=CO[C@@H](O[C@@H]2O[C@H](CO)[C@@H](O)[C@H](O)[C@H]2O)[C@H]2[C@@H]1[C@H](O)C[C@]2(C)OC(C)=O [BARLERIN]	–	–	Not Active	Not Active	inactive
2.46 mg/L (≈ 4.14 µM)	COC(=O)C1=CO[C@@H](O[C@@H]2O[C@H](CO)[C@@H](O)[C@H](O)[C@H]2O)[C@H]2[C@@H]1[C@H](OC(=O)/C=C/c1ccc(O)cc1)C[C@]2(C)OC(C)=O	42 mg/L (≈ 70.6 µM)	17	–	–	–
2.46 mg/L (≈ 4.14 µM)	COC(=O)C1=CO[C@@H](O[C@@H]2O[C@H](CO)[C@@H](O)[C@H](O)[C@H]2O)[C@H]2[C@@H]1[C@H](OC(=O)/C=C\c1ccc(O)cc1)C[C@]2(C)OC(C)=O	42 mg/L (≈ 70.6 µM)	17	–	–	–
